Assay results as given in article PMC9214341 (Acta Pharmaceutica Sinica. B, 2021).

Tests used:
[1] = test system: tumor infiltrating immune cells; assay: Flow cytometry analysis of tumor-infiltrating immune cells; format: in vivo, BALB/c mice; details: CT26 tumor-bearing mice, 16 mg/kg daily, 5 days
Summary of the method: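 Tumor-bearing mice (n = 5) got vehicle or test compound. Tumors were cut up and digested in RPMI 1640 with 0.1% type IV collagenase and 0.01% DNase I at 37 °C for 45 min, passed through a 70 μm strainer, and red cells lysed. Cells were Fc-blocked on ice for 15 min and surface-stained on ice for 30 min. MDSCs were scored as a proportion of CD45⁺ cells (mean ± SEM).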

MC38 cells = assay: SRB cell proliferation assay, MC38; format: cell-based, murine; details: gradient concentrations, 72 h
CT26 cells = assay: SRB cell proliferation assay, CT26; format: cell-based, murine; details: gradient concentrations, 72 h

For O=C(/C=C/c1cccnc1)NCCCCC1CCN(C(=O)c2ccccc2)CC1 [FK866], the “infiltrating MDSCs in CT26 tumors” value [1] was “did not affect”, the cell growth sensitivity (MC38 cells) was “did not show the apparent growth dependency” and the cell growth sensitivity (CT26 cells) was “did not show the apparent growth dependency”.
